# Measurements from ChEMBL document CHEMBL4732088, “Identification and optimization of piperlongumine analogues as potential antioxidant and anti-inflammatory agents via activation of Nrf2” (Eur J Med Chem, 2021).
# The source made the active and inactive calls. The calls are words filed in the database; no cut-off is given here.
# Tests used:
# PC-12 [1] = experiment: Protection against 6-OHDA-induced apoptosis in rat PC12 cells assessed as early apoptotic cells at 10 uM incubated for 24 hrs by annexin V FITC/propidium iodide staining based flow cytometry (reference value: 19.2 %); type: functional
# PC-12 [2] = experiment: Protection against H2O2-induced mitochondrial dysfunction in rat PC12 cells assessed as change in mitochondrial membrane potential loss at 20 uM pretreated with compound followed by H2O2 addition by JC-1 staining based flow cytometry (reference value: 21.3 %); type: functional
# Procedure, shortened: (§1)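 Mitochondrial membrane potential in PC12 cells pretreated with compound (5, 10, 20 μM), then exposed to H₂O₂ (200 μM) or 6-OHDA (150 μM). JC-1 staining, red-to-green fluorescence shift read by flow cytometry. Mean ± SD, n = 3.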
# [3] = biological target: T1, Nuclear factor erythroid 2-related factor 2 (Mus musculus) (UniProt Q60795); experiment: Activation of Nrf2 in mouse BV2 cells assessed as upregulation of GCLM protein expression after 24 hrs by Western blot analysis; type: cell-based; details: BV-2, filed as activator, dose 5-20 µM
# T1 sequence (whole entry): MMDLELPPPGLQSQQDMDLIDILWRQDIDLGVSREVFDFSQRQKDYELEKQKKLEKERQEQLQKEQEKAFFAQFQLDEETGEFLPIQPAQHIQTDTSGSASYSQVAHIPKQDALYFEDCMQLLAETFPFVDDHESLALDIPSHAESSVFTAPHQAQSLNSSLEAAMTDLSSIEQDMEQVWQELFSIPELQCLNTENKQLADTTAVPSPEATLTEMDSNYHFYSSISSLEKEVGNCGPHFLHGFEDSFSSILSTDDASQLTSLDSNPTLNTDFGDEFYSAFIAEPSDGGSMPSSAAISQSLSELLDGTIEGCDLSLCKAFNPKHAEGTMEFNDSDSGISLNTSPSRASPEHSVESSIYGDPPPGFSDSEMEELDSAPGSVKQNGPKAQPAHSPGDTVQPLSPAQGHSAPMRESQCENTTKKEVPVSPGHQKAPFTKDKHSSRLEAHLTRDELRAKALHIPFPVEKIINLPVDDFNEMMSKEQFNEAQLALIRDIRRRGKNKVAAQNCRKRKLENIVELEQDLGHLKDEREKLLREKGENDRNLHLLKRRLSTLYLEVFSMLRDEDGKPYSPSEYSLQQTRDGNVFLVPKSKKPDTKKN
# Procedure, shortened: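 BV2 microglia exposed to compound for 24 h over a concentration series; Nrf2, NQO1, HO-1, TrxR1, GCLM and GCLC protein levels read by Western blot.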
# [4] = Antioxidant activity assessed as DPPH radical scavenging activity; type: functional
# PC-12 [5] = experiment: Protection against H2O2-induced mitochondrial dysfunction in rat PC12 cells assessed as change in mitochondrial membrane potential at 10 uM pretreated with compound followed by H2O2 addition by JC-1 staining based flow cytometry (reference value: 78.7 %); type: functional; procedure, shortened: as §1
# PC-12 [6] = experiment: Protection against 6-OHDA-induced apoptosis in rat PC12 cells assessed as early apoptotic cells at 5 uM incubated for 24 hrs by annexin V FITC/propidium iodide staining based flow cytometry (reference value: 19.2 %); type: functional
# PC-12 [7] = experiment: Protection against 6-OHDA-induced apoptosis in rat PC12 cells assessed as necrotic cells at 5 uM incubated for 24 hrs by annexin V FITC/propidium iodide staining based flow cytometry (reference value: 1.1 %); type: functional
# [8] = biological target: T1, Nuclear factor erythroid 2-related factor 2 (Mus musculus); experiment: Activation of Nrf2 in mouse BV2 cells assessed as inhibition of LPS-induced IL-6 production at 5 to 20 uM by ELISA; type: cell-based; details: BV-2, filed as activator, dose 5-20 µM
# Procedure, shortened: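 BV2 microglia pretreated with compound, then LPS-stimulated; IL-6 quantified by ELISA kit; mean ± SD, n = 3.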
# PC-12 [9] = experiment: Neuroprotective activity against 6-OHDA-induced cell damage in rat PC12 cells assessed as cell viability at 20 uM after 24 hrs by MTT assay (reference value: 45.23 +/- 4.37 %); type: functional; details: read-out: Activity
# PC-12 [10] = experiment: Protection against H2O2-induced apoptosis in rat PC12 cells assessed as late apoptotic cells at 10 uM incubated for 24 hrs by annexin V FITC/propidium iodide staining based flow cytometry (reference value: 16.2 %); type: functional
# PC-12 [11] = experiment: Protection against 6-OHDA-induced oxidative damage in rat PC12 cells assessed as intracellular ROS level by measuring mean fluorescence intensity at 5 uM pretreated with compound followed by 6-OHDA stimulation by DCFH-DA staining based flow cytometry (reference value: 26327.34); type: functional
# PC-12 [12] = experiment: Protection against H2O2-induced apoptosis in rat PC12 cells assessed as late apoptotic cells at 20 uM incubated for 24 hrs by annexin V FITC/propidium iodide staining based flow cytometry (reference value: 16.2 %); type: functional
# PC-12 [13] = experiment: Protection against H2O2-induced apoptosis in rat PC12 cells assessed as early apoptotic cells at 5 uM incubated for 24 hrs by annexin V FITC/propidium iodide staining based flow cytometry (reference value: 3.9 %); type: functional
# PC-12 [14] = experiment: Protection against H2O2-induced oxidative damage in rat PC12 cells assessed as intracellular ROS level by measuring mean fluorescence intensity at 10 uM pretreated with compound followed by H2O2 stimulation by DCFH-DA staining based flow cytometry (reference value: 233032.55); type: functional
# PC-12 [15] = experiment: Protection against 6-OHDA-induced apoptosis in rat PC12 cells assessed as late apoptotic cells at 20 uM incubated for 24 hrs by annexin V FITC/propidium iodide staining based flow cytometry (reference value: 7.6 %); type: functional
# PC-12 [16] = experiment: Protection against H2O2-induced apoptosis in rat PC12 cells assessed as early apoptotic cells at 10 uM incubated for 24 hrs by annexin V FITC/propidium iodide staining based flow cytometry (reference value: 3.9 %); type: functional
# PC-12 [17] = experiment: Prevention of H2O2-induced calcium overload in rat PC12 cells assessed as reduction in intracellular free calcium by measuring mean fluorescence intensity at 20 uM pretreated with compound followed by H2O2 addition by Fluo-3AM based fluorescence assay (reference value: 17791.36%); type: functional; details: time 24 hrs
smiles,measurement,setting,value
CCN(C)C(=O)N1CCN(C(=O)/C=C/c2ccc(F)cc2)C1=O,Activity,PC-12 [1],7.4%
same,Activity,PC-12 [2],7.2%
same,Activity,[3],Dose-dependent effect
same,Activity,[4],inactive
same,Activity,PC-12 [5],90.2%
same,Activity,PC-12 [6],11.1%
same,Activity,PC-12 [7],1%
same,Activity,[8],Active
same,viability at 20 µM,PC-12 [9],75.4%
same,Activity,PC-12 [10],5.3%
same,Flu intensity,PC-12 [11],18168.07
same,Activity,PC-12 [12],3.7%
same,Activity,PC-12 [13],5.1%
same,Flu intensity,PC-12 [14],146612.92
same,Activity,PC-12 [15],5%
same,Activity,PC-12 [16],2.1%
same,Flu intensity,PC-12 [17],6730.32
